# The M2OR odorant receptor database
# Changes are numbered by the printed parent chain.
# Experiments:
# Conditions in all cases: stereoisomer not certain
# OR5AC2 (Homo sapiens) = biological target: T1, OR5AC2 (Homo sapiens) (UniProt Q9NZP5)
# T1 sequence (whole entry): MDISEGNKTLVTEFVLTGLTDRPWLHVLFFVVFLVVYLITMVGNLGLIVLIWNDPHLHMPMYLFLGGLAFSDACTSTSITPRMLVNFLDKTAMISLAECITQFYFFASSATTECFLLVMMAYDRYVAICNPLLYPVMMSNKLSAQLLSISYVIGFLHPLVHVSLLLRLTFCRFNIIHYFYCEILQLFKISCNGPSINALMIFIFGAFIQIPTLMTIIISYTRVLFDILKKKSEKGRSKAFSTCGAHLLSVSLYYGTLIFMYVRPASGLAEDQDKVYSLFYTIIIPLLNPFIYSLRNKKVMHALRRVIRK
# Outline: (§1)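 Transient luciferase assays in mammalian cell lines were common, though methods varied by source. The values come from published papers and their supplementary material, with extra details from the original authors when needed. Responsive refers to a measured signal the original authors judged statistically different from baseline, and non-responsive (inactive) to the remainder.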
# OR56B4 (Homo sapiens) = biological target: T2, OR56B4 (Homo sapiens) (UniProt Q8NH76)
# T2 sequence (whole entry): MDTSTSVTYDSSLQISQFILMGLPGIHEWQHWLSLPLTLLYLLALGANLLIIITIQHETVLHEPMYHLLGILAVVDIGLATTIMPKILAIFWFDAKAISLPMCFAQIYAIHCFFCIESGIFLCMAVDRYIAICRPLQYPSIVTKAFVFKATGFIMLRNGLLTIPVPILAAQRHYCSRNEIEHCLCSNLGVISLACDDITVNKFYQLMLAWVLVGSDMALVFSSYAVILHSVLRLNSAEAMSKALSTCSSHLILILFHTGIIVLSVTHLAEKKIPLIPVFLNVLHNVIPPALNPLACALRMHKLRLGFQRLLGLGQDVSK
# Outline: as §1
# OR5A1 (Homo sapiens) = biological target: T3, OR5A1 (Homo sapiens) (UniProt Q8NGJ0)
# T3 sequence (whole entry): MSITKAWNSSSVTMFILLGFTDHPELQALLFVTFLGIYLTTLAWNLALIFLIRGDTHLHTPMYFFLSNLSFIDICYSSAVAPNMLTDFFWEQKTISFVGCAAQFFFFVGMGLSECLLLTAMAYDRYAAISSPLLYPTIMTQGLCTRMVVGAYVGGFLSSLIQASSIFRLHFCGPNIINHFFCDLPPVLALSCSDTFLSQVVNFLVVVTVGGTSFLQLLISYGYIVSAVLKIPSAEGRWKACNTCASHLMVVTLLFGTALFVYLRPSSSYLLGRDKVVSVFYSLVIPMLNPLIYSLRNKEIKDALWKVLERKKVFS
# Outline: as §1
# OR5A1 D183N = tested on: T4, OR5A1 D183N
# T4 sequence (whole entry): T3 sequence (whole entry) with D183N
# Outline: as §1
# OR5A2 (Homo sapiens) = biological target: T5, OR5A2 (Homo sapiens) (UniProt Q8NGI9)
# T5 sequence (whole entry): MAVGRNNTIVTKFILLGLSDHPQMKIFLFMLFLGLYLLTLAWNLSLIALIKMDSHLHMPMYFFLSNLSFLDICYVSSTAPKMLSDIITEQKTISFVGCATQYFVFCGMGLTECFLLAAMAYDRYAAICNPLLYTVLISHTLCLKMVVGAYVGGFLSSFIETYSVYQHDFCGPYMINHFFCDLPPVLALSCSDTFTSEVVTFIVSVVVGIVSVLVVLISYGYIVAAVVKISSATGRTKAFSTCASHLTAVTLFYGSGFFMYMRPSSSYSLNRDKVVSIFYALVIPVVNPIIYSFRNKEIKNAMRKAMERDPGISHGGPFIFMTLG
# Outline: as §1
# OR5AK2 (Homo sapiens) = biological target: T6, OR5AK2 (Homo sapiens) (UniProt Q8NH90)
# T6 sequence (whole entry): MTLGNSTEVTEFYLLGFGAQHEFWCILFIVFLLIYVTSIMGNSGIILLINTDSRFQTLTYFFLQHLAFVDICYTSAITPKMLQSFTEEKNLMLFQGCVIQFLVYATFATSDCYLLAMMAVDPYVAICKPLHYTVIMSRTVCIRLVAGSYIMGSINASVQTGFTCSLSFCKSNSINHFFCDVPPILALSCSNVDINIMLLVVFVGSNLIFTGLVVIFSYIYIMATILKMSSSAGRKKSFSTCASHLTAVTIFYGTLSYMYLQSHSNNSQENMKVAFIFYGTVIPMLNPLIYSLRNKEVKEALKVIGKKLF
# Outline: as §1
# OR5AN1 (Homo sapiens) = biological target: T7, OR5AN1 (Homo sapiens) (UniProt Q8NGI8)
# T7 sequence (whole entry): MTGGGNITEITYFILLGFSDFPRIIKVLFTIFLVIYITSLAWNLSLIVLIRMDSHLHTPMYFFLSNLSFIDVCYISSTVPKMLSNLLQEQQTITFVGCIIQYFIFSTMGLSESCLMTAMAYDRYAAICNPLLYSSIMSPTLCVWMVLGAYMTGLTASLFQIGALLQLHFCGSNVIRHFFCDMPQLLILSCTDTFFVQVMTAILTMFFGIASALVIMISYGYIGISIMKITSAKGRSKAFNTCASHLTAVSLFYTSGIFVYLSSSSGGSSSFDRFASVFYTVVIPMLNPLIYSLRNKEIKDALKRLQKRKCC
# Outline: as §1
# OR5AP2 (Homo sapiens) = biological target: T8, OR5AP2 (Homo sapiens) (UniProt Q8NGF4)
# T8 sequence (whole entry): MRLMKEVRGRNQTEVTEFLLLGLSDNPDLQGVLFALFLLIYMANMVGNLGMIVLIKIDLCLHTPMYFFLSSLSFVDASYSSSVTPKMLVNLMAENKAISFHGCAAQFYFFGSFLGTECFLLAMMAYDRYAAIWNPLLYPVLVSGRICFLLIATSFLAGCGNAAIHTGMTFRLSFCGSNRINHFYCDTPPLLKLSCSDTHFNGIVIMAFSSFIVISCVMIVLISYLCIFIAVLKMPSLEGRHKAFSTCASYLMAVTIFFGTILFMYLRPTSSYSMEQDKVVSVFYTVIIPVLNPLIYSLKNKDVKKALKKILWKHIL
# Outline: as §1
# OR5AC1 (Homo sapiens) = OR5AC1 (Homo sapiens) (UniProt P0C628)
# Outline: as §1
# OR5AL1 (Homo sapiens) = OR5AL1 (Homo sapiens) (UniProt P0C617)
# Outline: as §1
# 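Further: active if original authors judged signal statistically different from baseline.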
# Chain of OR5AC1 (Homo sapiens) (P0C628 whole entry): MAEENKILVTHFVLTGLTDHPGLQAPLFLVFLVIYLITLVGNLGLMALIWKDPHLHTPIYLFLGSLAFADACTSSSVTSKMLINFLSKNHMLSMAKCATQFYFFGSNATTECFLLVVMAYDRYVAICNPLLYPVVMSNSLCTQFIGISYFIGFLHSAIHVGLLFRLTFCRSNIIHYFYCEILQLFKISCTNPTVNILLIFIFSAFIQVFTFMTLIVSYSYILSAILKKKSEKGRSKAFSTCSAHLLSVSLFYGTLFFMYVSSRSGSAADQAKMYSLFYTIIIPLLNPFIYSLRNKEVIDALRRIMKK
# Chain of OR5AL1 (Homo sapiens) (P0C617 whole entry): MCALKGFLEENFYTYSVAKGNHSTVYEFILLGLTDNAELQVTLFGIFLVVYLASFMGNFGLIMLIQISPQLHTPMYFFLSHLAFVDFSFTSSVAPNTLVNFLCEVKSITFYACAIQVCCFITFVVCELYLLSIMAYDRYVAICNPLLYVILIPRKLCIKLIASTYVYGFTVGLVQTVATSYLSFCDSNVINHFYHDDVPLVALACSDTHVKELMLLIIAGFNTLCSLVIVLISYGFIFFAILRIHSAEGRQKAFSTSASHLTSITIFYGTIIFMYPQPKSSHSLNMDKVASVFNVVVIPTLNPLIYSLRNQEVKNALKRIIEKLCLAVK
smiles,measurement,setting,value
CC(=O)C=CC1=C(C)CCCC1(C)C,odorant receptor agonist call,OR5AC2 (Homo sapiens),inactive
CC1=NC(C)C(C)S1 (configuration not stated),odorant receptor agonist call,OR56B4 (Homo sapiens),inactive
same,odorant receptor agonist call,OR5A1 (Homo sapiens),inactive
same,odorant receptor agonist call,OR5A1 D183N,inactive
same,odorant receptor agonist call,OR5A2 (Homo sapiens),inactive
same,odorant receptor agonist call,OR5AC2 (Homo sapiens),inactive
same,odorant receptor agonist call,OR5AK2 (Homo sapiens),inactive
same,odorant receptor agonist call,OR5AN1 (Homo sapiens),inactive
same,odorant receptor agonist call,OR5AP2 (Homo sapiens),inactive
CCCCCC1CCCC(=O)O1 (configuration not stated),odorant receptor agonist call,OR56B4 (Homo sapiens),active
CCCCCC(=O)C(C)C(C)=O (configuration not stated),odorant receptor agonist call,OR56B4 (Homo sapiens),inactive
same,odorant receptor agonist call,OR5A1 (Homo sapiens),inactive
same,odorant receptor agonist call,OR5A2 (Homo sapiens),inactive
same,odorant receptor agonist call,OR5AC2 (Homo sapiens),inactive
same,odorant receptor agonist call,OR5AK2 (Homo sapiens),inactive
same,odorant receptor agonist call,OR5AN1 (Homo sapiens),inactive
same,odorant receptor agonist call,OR5AP2 (Homo sapiens),inactive
CC(=O)c1c(C)c([N+](=O)[O-])c(C(C)(C)C)c([N+](=O)[O-])c1C,odorant receptor agonist call,OR56B4 (Homo sapiens),inactive
same,odorant receptor agonist call,OR5A1 (Homo sapiens),inactive
same,odorant receptor agonist call,OR5A2 (Homo sapiens),inactive
same,odorant receptor agonist call,OR5AC1 (Homo sapiens),inactive
same,odorant receptor agonist call,OR5AC2 (Homo sapiens),inactive
same,odorant receptor agonist call,OR5AK2 (Homo sapiens),inactive
same,odorant receptor agonist call,OR5AL1 (Homo sapiens),inactive
same,odorant receptor agonist call,OR5AN1 (Homo sapiens),active
same,odorant receptor agonist call,OR5AP2 (Homo sapiens),inactive
CCC1OC(C)=C(O)C1=O (configuration not stated),odorant receptor agonist call,OR56B4 (Homo sapiens),inactive
same,odorant receptor agonist call,OR5A1 (Homo sapiens),inactive
same,odorant receptor agonist call,OR5A1 D183N,inactive
same,odorant receptor agonist call,OR5A2 (Homo sapiens),inactive
same,odorant receptor agonist call,OR5AC2 (Homo sapiens),inactive
same,odorant receptor agonist call,OR5AK2 (Homo sapiens),inactive
same,odorant receptor agonist call,OR5AN1 (Homo sapiens),inactive
same,odorant receptor agonist call,OR5AP2 (Homo sapiens),inactive
CCC(S)C(C)CO (configuration not stated),odorant receptor agonist call,OR56B4 (Homo sapiens),inactive
same,odorant receptor agonist call,OR5A1 (Homo sapiens),inactive
same,odorant receptor agonist call,OR5A2 (Homo sapiens),inactive
same,odorant receptor agonist call,OR5AC2 (Homo sapiens),inactive
same,odorant receptor agonist call,OR5AK2 (Homo sapiens),inactive
same,odorant receptor agonist call,OR5AN1 (Homo sapiens),inactive
same,odorant receptor agonist call,OR5AP2 (Homo sapiens),inactive
Cc1ccc(C(C)C)cc1O,odorant receptor agonist call,OR5AC2 (Homo sapiens),inactive
C=CCOC(=O)COCCC(C)C,odorant receptor agonist call,OR5AC2 (Homo sapiens),inactive
C=CC(C)(CCC=C(C)C)OC(C)=O (configuration not stated),odorant receptor agonist call,OR5AC2 (Homo sapiens),inactive
CCCCC(S)C(C)CO (configuration not stated),odorant receptor agonist call,OR56B4 (Homo sapiens),active
same,odorant receptor agonist call,OR5A1 (Homo sapiens),inactive
same,odorant receptor agonist call,OR5A2 (Homo sapiens),inactive
same,odorant receptor agonist call,OR5AC2 (Homo sapiens),inactive
same,odorant receptor agonist call,OR5AK2 (Homo sapiens),inactive
same,odorant receptor agonist call,OR5AN1 (Homo sapiens),inactive
same,odorant receptor agonist call,OR5AP2 (Homo sapiens),inactive
CC(CC=O)c1ccc(C(C)(C)C)cc1 (configuration not stated),odorant receptor agonist call,OR5AC2 (Homo sapiens),inactive
CCCCCCC=CCCC=O,odorant receptor agonist call,OR56B4 (Homo sapiens),inactive
same,odorant receptor agonist call,OR5A1 (Homo sapiens),inactive
same,odorant receptor agonist call,OR5A1 D183N,inactive
same,odorant receptor agonist call,OR5A2 (Homo sapiens),inactive
same,odorant receptor agonist call,OR5AC2 (Homo sapiens),inactive
same,odorant receptor agonist call,OR5AK2 (Homo sapiens),inactive
same,odorant receptor agonist call,OR5AN1 (Homo sapiens),inactive
same,odorant receptor agonist call,OR5AP2 (Homo sapiens),inactive
CC1=C(O)C(=O)OC1C (configuration not stated),odorant receptor agonist call,OR56B4 (Homo sapiens),inactive
same,odorant receptor agonist call,OR5A1 (Homo sapiens),inactive
same,odorant receptor agonist call,OR5A1 D183N,inactive
same,odorant receptor agonist call,OR5A2 (Homo sapiens),inactive
same,odorant receptor agonist call,OR5AC2 (Homo sapiens),inactive
same,odorant receptor agonist call,OR5AK2 (Homo sapiens),inactive
same,odorant receptor agonist call,OR5AN1 (Homo sapiens),inactive
same,odorant receptor agonist call,OR5AP2 (Homo sapiens),inactive
CC(C)=CCCC(C)CC=O (configuration not stated),odorant receptor agonist call,OR5AC2 (Homo sapiens),inactive
CCCC(S)CCOC(C)=O (configuration not stated),odorant receptor agonist call,OR56B4 (Homo sapiens),inactive
same,odorant receptor agonist call,OR5A1 (Homo sapiens),inactive
same,odorant receptor agonist call,OR5A1 D183N,inactive
same,odorant receptor agonist call,OR5A2 (Homo sapiens),inactive
same,odorant receptor agonist call,OR5AC2 (Homo sapiens),inactive
same,odorant receptor agonist call,OR5AK2 (Homo sapiens),inactive
same,odorant receptor agonist call,OR5AN1 (Homo sapiens),inactive
same,odorant receptor agonist call,OR5AP2 (Homo sapiens),inactive
